This note sets out measurements from ChEMBL document CHEMBL1130054, “Non-peptide glycoprotein IIb/IIIa inhibitors. 17. Design and synthesis of orally active, long-acting non-peptide fibrinogen receptor antagonists” (J Med Chem, 1997).

Experiment [1] has as its target T1, Integrin alpha-IIb/beta-3 (Homo sapiens, UniProt P05106+P08514). Kind of experiment: Displacement of [125I]L-692884 from purified Fibrinogen Receptor activated by coating onto yttrium silicate. Format: protein-complex assay. Put shortly: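 Purified human GPIIb/IIIa activated by coating on yttrium silicate SPA beads (~0.3 nM) with ~0.3 nM [125I]L-692,884 in 20 mM HEPES, 0.15 M NaCl, pH 7.5, at room temperature. Competitor was tested over a wide concentration range. After equilibration, bound CPM was fitted by nonlinear least squares with a Hill slope to give ED50.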
A general note: Loss of bound radioactivity is the signal in a displacement assay; it reports binding, not function.

Experiment [2] is filed under the species Homo sapiens. Kind of experiment: Inhibition of aggregation of human gel-filtered platelets was measured by light transmittance method. The class given is functional. The essentials:
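Human gel-filtered platelets, 2 × 10⁸/mL, with 0.1 mg/mL human fibrinogen and 1 mM CaCl₂ at 37 °C. Aggregation was started with 10 μM ADP added last and followed by light transmittance. IC50 is the concentration halving the aggregation rate vs the uninhibited control, from at least two determinations.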

Experiment [3] concerns the target T1, Integrin alpha-IIb/beta-3. As to the kind of experiment: Displacement of L-736,622 from purified resting Fibrinogen Receptor. Format: protein-complex assay. The essentials:
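Human platelet GPIIb/IIIa, unactivated form from Sephacryl S-300HR (typically 600 nM), in Triton X-100 buffer pH 7.4 with Ca²⁺/Mg²⁺. Used 1 μM fluorescent ligand L-736,622 at room temperature, read by fluorescence displacement. KD was calculated using 3.7 nM as the probe KD.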
Target sequence in this assay (P05106 27-788 limits assumed): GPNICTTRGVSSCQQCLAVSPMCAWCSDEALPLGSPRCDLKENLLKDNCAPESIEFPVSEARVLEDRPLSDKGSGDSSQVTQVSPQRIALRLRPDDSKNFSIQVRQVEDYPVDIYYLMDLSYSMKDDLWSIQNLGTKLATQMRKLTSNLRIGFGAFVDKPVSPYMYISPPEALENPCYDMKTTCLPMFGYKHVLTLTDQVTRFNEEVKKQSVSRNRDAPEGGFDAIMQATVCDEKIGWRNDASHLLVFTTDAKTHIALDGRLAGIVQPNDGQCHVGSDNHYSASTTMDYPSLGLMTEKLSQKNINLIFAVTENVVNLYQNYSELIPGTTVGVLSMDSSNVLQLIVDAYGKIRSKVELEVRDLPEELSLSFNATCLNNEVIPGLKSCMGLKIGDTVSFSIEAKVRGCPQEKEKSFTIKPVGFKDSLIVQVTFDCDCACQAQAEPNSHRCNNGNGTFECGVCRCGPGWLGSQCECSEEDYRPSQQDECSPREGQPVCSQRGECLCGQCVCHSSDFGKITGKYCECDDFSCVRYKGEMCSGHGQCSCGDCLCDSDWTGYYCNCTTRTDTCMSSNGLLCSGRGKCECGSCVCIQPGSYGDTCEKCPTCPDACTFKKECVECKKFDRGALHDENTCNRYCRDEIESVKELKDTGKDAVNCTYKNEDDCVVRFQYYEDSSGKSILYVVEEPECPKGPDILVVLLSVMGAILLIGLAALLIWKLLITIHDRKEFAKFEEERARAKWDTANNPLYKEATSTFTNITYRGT
Target sequence in this assay (P08514 32-887 limits assumed): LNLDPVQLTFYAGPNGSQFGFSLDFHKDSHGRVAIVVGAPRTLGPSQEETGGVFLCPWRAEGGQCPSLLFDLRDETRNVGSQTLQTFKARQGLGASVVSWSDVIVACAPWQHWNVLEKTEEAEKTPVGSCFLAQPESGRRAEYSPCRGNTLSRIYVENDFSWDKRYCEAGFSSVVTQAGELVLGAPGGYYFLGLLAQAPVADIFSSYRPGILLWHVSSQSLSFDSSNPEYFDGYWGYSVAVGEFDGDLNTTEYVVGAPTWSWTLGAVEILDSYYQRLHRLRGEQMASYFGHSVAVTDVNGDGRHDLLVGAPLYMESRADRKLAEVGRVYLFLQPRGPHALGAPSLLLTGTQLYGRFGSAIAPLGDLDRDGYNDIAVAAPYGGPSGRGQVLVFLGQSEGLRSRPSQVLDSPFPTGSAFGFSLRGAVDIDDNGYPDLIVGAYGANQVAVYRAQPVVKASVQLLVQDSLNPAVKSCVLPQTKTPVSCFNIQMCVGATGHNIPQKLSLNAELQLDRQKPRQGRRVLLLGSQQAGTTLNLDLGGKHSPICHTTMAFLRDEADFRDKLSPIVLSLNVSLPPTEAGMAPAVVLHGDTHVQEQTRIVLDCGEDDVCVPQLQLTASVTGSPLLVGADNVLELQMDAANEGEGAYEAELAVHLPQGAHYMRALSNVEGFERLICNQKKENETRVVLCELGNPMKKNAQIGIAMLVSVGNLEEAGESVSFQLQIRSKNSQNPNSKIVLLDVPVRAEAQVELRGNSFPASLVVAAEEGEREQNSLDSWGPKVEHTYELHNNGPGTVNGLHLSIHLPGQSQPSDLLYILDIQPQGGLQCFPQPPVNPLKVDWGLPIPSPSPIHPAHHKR
Target sequence in this assay (P08514 891-1039 limits assumed): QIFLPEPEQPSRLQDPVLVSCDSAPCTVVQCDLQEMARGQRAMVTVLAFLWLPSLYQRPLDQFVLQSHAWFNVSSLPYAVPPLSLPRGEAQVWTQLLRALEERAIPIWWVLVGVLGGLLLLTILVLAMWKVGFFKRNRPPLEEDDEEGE

For experiment [4], the system named is Homo sapiens. Kind of experiment: Inhibition of ADP induced platelet aggregation 75 minutes after administration of 10 ug/kg by gastric lavage. Format: functional. Particulars: 1.25 h. The essentials: (§1)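 Conscious mongrel dogs dosed by gastric lavage with aqueous solution (5 mL, sterile water vehicle); citrated blood at baseline and 20–480 min. PRP (2 × 10⁸ platelets/mL, 37 °C, stirred) aggregated with 10 μM ADP + 1 μM epinephrine; light transmittance; percent inhibition vs pretreatment response. n = 4 or 8.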

Experiment [5] has as its system Homo sapiens. Kind of experiment: Inhibition of ADP induced platelet aggregation after administration of 10 ug/kg by gastric lavage. Format: functional. The essentials:
as §1

In experiment [6] the test system is Canis familiaris. Kind of experiment: Ex vivo inhibition of platelet aggregation at 24 hr after the oral administration of 100 mg/kg in dogs. Format: functional. Particulars: Canis lupus familiaris. Put shortly: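 Conscious dogs (n = 4) dosed orally with crystalline compound in gelatin capsules at 100 µg/kg. Ex vivo aggregation was read 24 h later in citrated PRP (2 × 10⁸ platelets/mL, 37 °C, light transmittance). It was expressed as percent inhibition vs the pretreatment baseline.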

The next experiment deals with Integrin alpha-5/beta-1 (Homo sapiens, UniProt P05556+P08648). Kind of experiment: Inhibition of human umbilical vein endothelial cells (HUVEC) attachment to fibronectin. Format: functional, cell-based.
Chain of Integrin alpha-5/beta-1 (P05556 21-798 limits assumed): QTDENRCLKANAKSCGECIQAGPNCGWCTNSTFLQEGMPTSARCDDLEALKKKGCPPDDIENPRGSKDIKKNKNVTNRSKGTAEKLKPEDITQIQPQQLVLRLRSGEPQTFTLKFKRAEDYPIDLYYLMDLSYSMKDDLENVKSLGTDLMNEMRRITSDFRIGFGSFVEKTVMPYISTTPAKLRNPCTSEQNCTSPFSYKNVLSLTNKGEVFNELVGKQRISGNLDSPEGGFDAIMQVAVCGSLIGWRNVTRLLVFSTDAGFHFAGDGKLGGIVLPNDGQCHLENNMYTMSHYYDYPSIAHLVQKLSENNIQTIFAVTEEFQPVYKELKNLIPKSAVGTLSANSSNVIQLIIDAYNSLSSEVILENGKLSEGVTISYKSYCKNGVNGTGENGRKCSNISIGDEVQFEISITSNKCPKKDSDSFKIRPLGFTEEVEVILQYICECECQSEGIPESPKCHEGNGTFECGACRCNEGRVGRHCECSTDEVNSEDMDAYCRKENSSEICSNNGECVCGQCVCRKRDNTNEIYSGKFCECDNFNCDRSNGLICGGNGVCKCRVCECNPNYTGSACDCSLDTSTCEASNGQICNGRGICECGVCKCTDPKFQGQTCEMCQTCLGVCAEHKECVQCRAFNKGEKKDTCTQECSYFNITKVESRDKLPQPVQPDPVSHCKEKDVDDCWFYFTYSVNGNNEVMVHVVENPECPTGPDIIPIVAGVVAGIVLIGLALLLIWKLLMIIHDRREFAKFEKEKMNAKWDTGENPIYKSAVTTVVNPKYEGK
Chain of Integrin alpha-5/beta-1 (P08648 42-894 limits assumed): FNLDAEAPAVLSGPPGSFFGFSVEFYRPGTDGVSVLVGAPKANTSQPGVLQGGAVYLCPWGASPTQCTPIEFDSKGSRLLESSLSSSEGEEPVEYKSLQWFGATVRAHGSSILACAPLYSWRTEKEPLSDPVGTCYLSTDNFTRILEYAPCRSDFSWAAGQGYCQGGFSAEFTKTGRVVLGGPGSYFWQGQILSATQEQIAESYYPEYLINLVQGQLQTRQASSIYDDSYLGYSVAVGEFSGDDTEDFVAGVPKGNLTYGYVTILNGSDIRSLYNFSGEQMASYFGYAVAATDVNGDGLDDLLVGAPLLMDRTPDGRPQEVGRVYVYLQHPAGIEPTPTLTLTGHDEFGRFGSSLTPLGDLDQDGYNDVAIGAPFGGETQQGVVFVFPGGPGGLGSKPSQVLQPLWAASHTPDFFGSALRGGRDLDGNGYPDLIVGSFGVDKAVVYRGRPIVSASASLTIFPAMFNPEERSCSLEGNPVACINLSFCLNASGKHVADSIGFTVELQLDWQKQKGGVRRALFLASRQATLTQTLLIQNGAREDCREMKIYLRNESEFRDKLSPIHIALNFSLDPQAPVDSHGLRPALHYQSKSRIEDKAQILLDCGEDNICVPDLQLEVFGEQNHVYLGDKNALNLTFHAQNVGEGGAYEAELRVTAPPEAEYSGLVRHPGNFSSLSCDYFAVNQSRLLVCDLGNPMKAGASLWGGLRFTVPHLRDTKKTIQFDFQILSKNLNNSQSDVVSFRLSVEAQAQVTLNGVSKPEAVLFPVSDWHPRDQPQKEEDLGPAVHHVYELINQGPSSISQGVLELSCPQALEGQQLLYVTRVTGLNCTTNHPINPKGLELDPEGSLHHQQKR
Chain of Integrin alpha-5/beta-1 (P08648 895-1049 limits assumed): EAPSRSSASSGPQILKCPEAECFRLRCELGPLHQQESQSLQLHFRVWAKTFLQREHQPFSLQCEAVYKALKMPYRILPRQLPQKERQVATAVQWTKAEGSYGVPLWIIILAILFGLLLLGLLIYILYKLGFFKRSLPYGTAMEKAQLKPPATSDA
Experiment [7] addresses T1, Integrin alpha-IIb/beta-3. As to the kind of experiment: Inhibition of human umbilical vein endothelial cells (HUVEC) attachment to fibrinogen (FG). The class given is functional, cell-based.
Target sequence in this assay (P05106 27-788 limits assumed): as the sequence (P05106 27-788 limits assumed) above
Target sequence in this assay (P08514 32-887 limits assumed): as the sequence (P08514 32-887 limits assumed) above
Target sequence in this assay (P08514 891-1039 limits assumed): as the sequence (P08514 891-1039 limits assumed) above
The target in another experiment is Integrin alpha-V/beta-3 (Homo sapiens, UniProt P05106+P06756). Kind of experiment: Inhibition of human umbilical vein endothelial cells (HUVEC) attachment to vitronectin (VN). The class given is functional, cell-based.
Chain of Integrin alpha-V/beta-3 (P05106 27-788 limits assumed): as the sequence (P05106 27-788 limits assumed) above
Chain of Integrin alpha-V/beta-3 (P06756 31-889 limits assumed): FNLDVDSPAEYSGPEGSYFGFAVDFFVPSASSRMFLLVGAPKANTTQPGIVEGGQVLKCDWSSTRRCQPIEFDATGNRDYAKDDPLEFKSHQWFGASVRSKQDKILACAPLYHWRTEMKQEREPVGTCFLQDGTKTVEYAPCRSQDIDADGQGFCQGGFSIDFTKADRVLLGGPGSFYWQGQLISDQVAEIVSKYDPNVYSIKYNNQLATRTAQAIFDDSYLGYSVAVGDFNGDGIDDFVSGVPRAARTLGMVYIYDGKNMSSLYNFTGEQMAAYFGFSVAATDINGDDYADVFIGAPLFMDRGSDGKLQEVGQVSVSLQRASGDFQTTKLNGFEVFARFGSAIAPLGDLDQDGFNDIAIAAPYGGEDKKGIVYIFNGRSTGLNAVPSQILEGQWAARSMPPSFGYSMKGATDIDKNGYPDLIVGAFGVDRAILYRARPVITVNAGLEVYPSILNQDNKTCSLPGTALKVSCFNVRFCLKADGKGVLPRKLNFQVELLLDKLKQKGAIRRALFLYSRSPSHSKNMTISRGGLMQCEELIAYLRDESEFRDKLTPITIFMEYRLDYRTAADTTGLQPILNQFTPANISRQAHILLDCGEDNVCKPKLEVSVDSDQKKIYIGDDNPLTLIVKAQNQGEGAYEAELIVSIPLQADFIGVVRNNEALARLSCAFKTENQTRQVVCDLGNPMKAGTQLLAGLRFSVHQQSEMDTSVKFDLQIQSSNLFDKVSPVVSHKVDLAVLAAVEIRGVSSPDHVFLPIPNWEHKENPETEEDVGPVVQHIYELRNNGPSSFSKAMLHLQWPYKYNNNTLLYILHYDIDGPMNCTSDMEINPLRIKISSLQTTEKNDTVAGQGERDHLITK
Chain of Integrin alpha-V/beta-3 (P06756 891-1048 limits assumed): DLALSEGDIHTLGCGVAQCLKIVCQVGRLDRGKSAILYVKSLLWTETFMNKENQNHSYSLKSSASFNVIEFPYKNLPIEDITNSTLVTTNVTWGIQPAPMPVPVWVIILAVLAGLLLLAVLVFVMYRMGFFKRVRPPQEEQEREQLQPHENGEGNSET
Experiment [8] concerns Canis familiaris. Kind of experiment: Compound was tested for inhibition of extent of ADP-induced platelet aggregation between 1 and 15 min at 30 ug/Kg intravenous bolus in dogs. Format: functional. The note with it: Canis lupus familiaris.

Molecules are shown by their SMILES.

As to `O=C(O)CCNC(=O)c1cc2n(n1)CCN(CCC1CCNCC1)C2=O`, in experiment [1], the ED50 was determined as 72 nM. Further, the IC50 (commonly the midpoint of a concentration-inhibition curve) in the experiment listed under Homo sapiens [2] stood at 250 nM. In addition, the Kd (in general, the constant that tells how readily two partners part at equilibrium) in [3] was 590 nM.
Taken in the same sequence, the figures for `CCCCS(=O)(=O)N[C@@H](CNC(=O)c1cc2n(n1)CCN(CCC1CCNCC1)C2=O)C(=O)O` were 0.12 nM, 9 nM and 1.8 nM.
In turn, `CCCCS(=O)(=O)N[C@@H](CNC(=O)c1cc2n(n1)CCCN(CCC1CCNCC1)C2=O)C(=O)O` showed an ED50 in experiment [1] of 0.12 nM. In experiment [3], this compound returned a Kd of 1.4 nM. In addition, testing at 0.01 mg/kg with Homo sapiens [4] gave an inhibition in vivo of 76%.
Consider `O=C(O)CCNC(=O)c1cc2n(n1)CCCN(CCC1CCNCC1)C2=O`, for which, in [1], the ED50 worked out at 46 nM. The IC50 in the experiment filed under Homo sapiens [2] came to 470 nM. Besides, the Kd in experiment [3] is 680 nM.
Consider `Cc1ccc(S(=O)(=O)N[C@@H](CNC(=O)c2cc3n(n2)CCCN(CCC2CCNCC2)C3=O)C(=O)O)cc1`, for which the inhibition in vivo (usually the drop in the measured response relative to a control, in per cent) at 0.01 mg/kg in the experiment with Homo sapiens [5] is more than 65%. The compound further displayed an inhibition in vivo at 100 mg/kg with Canis familiaris [6] of more than 85%. Also, the concentration for half-maximal inhibition (IC50) against Integrin alpha-5/beta-1 was more than 300000 nM; in experiment [7] it was more than 300000 nM; in the experiment filed under Homo sapiens [2], 8 nM; at Integrin alpha-V/beta-3, more than 300000 nM. Moreover, the ED50 in experiment [1] was found to be 0.08 nM. The compound further showed a Kd in experiment [3] of 1.1 nM.
In the case of `C[C@H](CC(=O)O)NC(=O)CN1CCC[C@@H](CCC2CCNCC2)C1=O`, the ED50 in [1] stood at 5 nM. Further, the inhibition in vivo at 0.03 mg/kg in the experiment on Canis familiaris [8] is more than 90%. The dissociation constant Kd in experiment [3] was determined as 600 nM.
